In ChEMBL document CHEMBL1275400, “Design, synthesis, and DNA-binding of N-alkyl(anilino)quinazoline derivatives” (J Med Chem, 2010):
pIC50, pKd: −log10 of the molar value. Calls of active or inactive are those of the source. No cut-off for these calls is given here.

What was measured:
[1] = tested on: Nucleic Acid; assay: Binding affinity to poly(dA-dT)2 in BPE buffer assessed as change in melting temperature at drug/DNA base pair ratio 1; assay type: nucleic-acid assay
Method in brief: (§1)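 Melting curves are read at 260 nm in BPE buffer, pH 7.1 (6 mM Na2HPO4, 2 mM NaH2PO4, 1 mM EDTA), in Peltier-heated 10 mm quartz cuvettes. Temperature rises from 20 to 100 °C at 1 °C/min and is monitored with a platinum probe. Tm is taken as the midpoint of the hyperchromic transition.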

[2] = tested on: Calf thymus DNA; assay: Binding affinity to calf thymus DNA in BPE buffer assessed as change in melting temperature at drug/DNA base pair ratio 1; assay type: nucleic-acid assay; conditions: Bos taurus; method in brief: as §1
[3] = target: T1, DNA topoisomerase 1 (Homo sapiens) (UniProt P11387); assay: Inhibition of human recombinant topoisomerase 1-mediated supercoiled pUC19 DNA relaxation up to 100 uM […] by agarose gel electrophoresis analysis; conditions: in the assay text read “45 mins” for “2 hrs”
T1 sequence (whole entry): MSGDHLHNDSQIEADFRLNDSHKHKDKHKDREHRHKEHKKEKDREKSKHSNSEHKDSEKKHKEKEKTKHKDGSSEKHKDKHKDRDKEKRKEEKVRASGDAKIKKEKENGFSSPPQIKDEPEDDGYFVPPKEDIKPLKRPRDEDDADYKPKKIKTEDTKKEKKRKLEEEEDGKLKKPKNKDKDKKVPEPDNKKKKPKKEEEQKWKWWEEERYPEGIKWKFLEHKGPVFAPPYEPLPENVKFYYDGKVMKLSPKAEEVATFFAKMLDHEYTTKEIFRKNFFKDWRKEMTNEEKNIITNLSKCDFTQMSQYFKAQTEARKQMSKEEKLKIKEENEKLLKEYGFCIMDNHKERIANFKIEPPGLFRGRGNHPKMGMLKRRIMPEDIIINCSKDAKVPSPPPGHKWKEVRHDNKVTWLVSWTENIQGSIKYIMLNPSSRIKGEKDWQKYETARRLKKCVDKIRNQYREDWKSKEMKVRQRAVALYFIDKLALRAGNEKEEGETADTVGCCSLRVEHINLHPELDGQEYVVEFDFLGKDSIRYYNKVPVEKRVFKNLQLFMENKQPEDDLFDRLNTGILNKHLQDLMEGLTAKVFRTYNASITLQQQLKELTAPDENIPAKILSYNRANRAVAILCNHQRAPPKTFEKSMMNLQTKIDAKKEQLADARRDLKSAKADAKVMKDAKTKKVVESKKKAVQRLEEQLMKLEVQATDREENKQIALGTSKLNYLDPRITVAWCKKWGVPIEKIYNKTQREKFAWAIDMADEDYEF
Method in brief: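 Supercoiled pUC19 (130 ng) is incubated with 4 units of recombinant human topoisomerase I for 45 min at 37 °C. The relaxation buffer is 50 mM Tris pH 7.8, 50 mM KCl, 10 mM MgCl2, 1 mM DTT and 1 mM EDTA, with graded drug. Reactions are stopped with 0.25% SDS and 250 μg/mL proteinase K. Samples are run on 1% agarose for 2 h at 120 V and stained with ethidium bromide.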

[4] = tested on: HT-29; assay: Antiproliferative activity against human HT-29 cells after 72 hrs by MTS assay; assay type: functional, cell-based; conditions: HT-29, 72 h
[5] = tested on: PC-3; assay: Antiproliferative activity against human PC3 cells after 72 hrs by MTS assay; assay type: functional, cell-based; conditions: PC-3, 72 h
[6] = tested on: Calf thymus DNA; assay: Binding affinity to calf thymus DNA in BPE buffer at drug/DNA base pair ratio up to 10 by UV spectroscopic analysis; assay type: nucleic-acid assay; conditions: Bos taurus
Method in brief: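 Absorption spectra are recorded in BPE buffer, pH 7.1, at a constant drug concentration of 20 μM. Aliquots of concentrated calf thymus DNA are added to cover a range of DNA-phosphate/drug ratios.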

[7] = tested on: Calf thymus DNA; assay: Binding affinity to calf thymus DNA at drug/DNA base pair ratio up to 4 by circular dichroism analysis; assay type: nucleic-acid assay; conditions: Bos taurus
Method in brief: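 CD spectra are recorded in 1 mM sodium cacodylate buffer, pH 7.0, in 10 mm quartz cuvettes, averaging four scans. A 50 μM drug solution is diluted stepwise with 5 mM DNA. Alternatively, the drug–DNA complex at high P/D is diluted with pure ligand solution to reach the desired drug/DNA ratio.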

[8] = tested on: MCF7; assay: Antiproliferative activity against human MCF7 cells after 72 hrs by MTS assay; assay type: functional, cell-based; conditions: MCF7, 72 h
[9] = tested on: Nucleic Acid; assay: Binding affinity to DNA assessed as inhibition of cleavage of DNA substrate up to 100 uM by Dnase1 footprinting assay; assay type: nucleic-acid assay
Method in brief: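 DNase I is then added to a final concentration of about 0.01 unit/mL. Digestion runs 3 min and is stopped by freeze-drying. Protected sites are localized on the gel.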

[10] = tested on: Nucleic Acid; assay: Binding affinity to DNA assessed as inhibition of cleavage of DNA substrate by densitometric analysis; assay type: nucleic-acid assay
[11] = tested on: Calf thymus DNA; assay: Binding affinity to calf thymus DNA by fluorescence titration assay; assay type: nucleic-acid assay, Bos taurus
Method in brief: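 Intrinsic drug fluorescence is measured at room temperature with excitation at 360 nm and emission scanned over 380–520 nm. Drug is held at 10 μM with DNA at 0.01–1 mM, each sample prepared separately. The apparent KD is obtained by nonlinear least-squares fitting to KD = [ligand][DNA]/[ligand-DNA].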

| SMILES | ΔTm [1] [°C] | ΔTm [2] [°C] | other results |
| --- | --- | --- | --- |
| COc1cc2ncnc(N(C)c3cccc(NC(=O)Nc4ccccc4)c3)c2cc1OC | 9.9 | 6 |  |
| COc1cc2ncnc(N(CCN(C)C)c3ccc(C)c(Br)c3)c2cc1OC | 20 | 9.9 |  |
| COc1cc2ncnc(Oc3ccc(NC(=O)Nc4ccccc4)cc3)c2cc1OC | 0.5 | 0.4 |  |
| COc1cc2ncnc(N(C)c3cc(Br)ccc3Br)c2cc1OC | 3.3 | 1.6 |  |
| COc1cc2ncnc(N(C)c3ccc(Br)cc3)c2cc1OC | 10.8 | 6 |  |
| COc1cc2ncnc(Oc3cccc(Br)c3)c2cc1OC | 0.7 | 0.7 |  |
| COc1cc2ncnc(Oc3cccc(NC(=O)Nc4ccccc4)c3)c2cc1OC | 0.5 | 0.4 |  |
| COc1cc2ncnc(N(C)c3cccc(Br)c3)c2cc1OC | 12.2 | 8.1 | inhibition [3]: inactive |
| CN(c1ccc(Br)cc1F)c1ncnc2cc3c(cc12)OCO3 | 4.2 | 3.6 |  |
| COc1cc2ncnc(N(C)c3cccc(C)c3)c2cc1OC | 9.7 | 7.1 |  |
| COc1ccc(NC(=O)Nc2cccc(N(C)c3ncnc4cc(OC)c(OC)cc34)c2)cc1 | 11 | 6.8 |  |
| COc1cc2ncnc(N(C)c3cccc(C(F)(F)F)c3)c2cc1OC | 9.5 | 5.8 |  |
| COc1cc2ncnc(N(C)c3cccc(NC(=O)NC4CCCCC4)c3)c2cc1OC | 9.7 | 5.7 |  |
| COc1cc2ncnc(N(C)c3ccc(C(F)(F)F)cc3)c2cc1OC | 9.1 | 6.5 |  |
| CCCCNC(=O)Nc1ccc(N(C)c2ncnc3cc(OC)c(OC)cc23)cc1 | 0.4 | 0.3 |  |
| COc1cc2ncnc(N(C)c3ccc(NC(=O)Nc4ccccc4)cc3)c2cc1OC | 0.6 | 0.4 |  |

| SMILES | ΔTm [1] [°C] | ΔTm [2] [°C] | other results |
| --- | --- | --- | --- |
| CCCCNC(=O)Nc1cccc(N(C)c2ncnc3cc(OC)c(OC)cc23)c1 | 8.1 | 5.7 |  |
| COc1ccc(NC(=O)Nc2ccc(Oc3ncnc4cc(OC)c(OC)cc34)cc2)cc1 | 0.5 | 0.3 |  |
| COc1cc2ncnc(N(C)c3cccc(F)c3)c2cc1OC | 9.8 | 7.3 |  |
| Fc1cc(Br)ccc1Nc1ncnc2cc3c(cc12)OCO3 | 0.5 | 0.3 |  |
| COc1cc2ncnc(N(C)c3ccc(C)c(C(F)(F)F)c3)c2cc1OC | 11 | 7.8 |  |
| CCN(c1ccc(C)c(Br)c1)c1ncnc2cc(OC)c(OC)cc12 | 13.4 | 8.8 |  |
| COc1cc2ncnc(N(C)c3cccc(NC(=O)Nc4ccc(F)c(Cl)c4)c3)c2cc1OC | 10.5 | 7.7 |  |
| COc1cc2ncnc(N(c3ccc(C)c(Br)c3)C(C)C)c2cc1OC | 12.4 | 5.8 |  |
| CCNC(=O)Nc1cccc(N(C)c2ncnc3cc(OC)c(OC)cc23)c1 | 7.9 | 5.2 |  |
| COc1cc2ncnc(N(CCN3CCCCC3)c3ccc(C)c(Br)c3)c2cc1OC | 27.7 | 13.5 | Activity [9]: Active |
| COc1cc2ncnc(N(C)c3ccc(C)c(Br)c3)c2cc1OC | 15 | 8.4 | pIC50 [4]: 5.20; Activity [10]: Active; inhibition [3]: inactive; pIC50 [5]: 5.02; Activity [6]: Active; Activity [9]: Active; Activity [7]: Active; pKd [11]: 3.49; pIC50 [8]: 5.00 |
| CCN(CC)CCN(c1ccc(C)c(Br)c1)c1ncnc2cc(OC)c(OC)cc12 | 24.1 | 14 | pIC50 [4]: 5.25; Activity [10]: Active; inhibition [3]: inactive; pIC50 [5]: < 5.00; Activity [6]: Active; Activity [9]: Active; Activity [7]: Active; pKd [11]: 4.40; pIC50 [8]: 5.17 |
| COc1ccc(NC(=O)Nc2cccc(Oc3ncnc4cc(OC)c(OC)cc34)c2)cc1 | 0.3 | 0.2 |  |
| CN(c1ccc(F)c(Cl)c1)c1ncnc2cc3c(cc12)OCO3 | 4.6 | 2.8 |  |
| CCCN(c1ccc(C)c(Br)c1)c1ncnc2cc(OC)c(OC)cc12 | 12.6 | 7 |  |
| COc1cc2ncnc(N(Cc3ccccc3)c3ccc(C)c(Br)c3)c2cc1OC | 9.6 | 6.5 |  |

Now from value to molecule, other results behind:

| ΔTm [1] [°C] | ΔTm [2] [°C] | SMILES | other results |
| --- | --- | --- | --- |
| 3.3 | 1.4 | COc1cc2ncnc(N(C)c3ccc(Br)cc3F)c2cc1OC |  |
| 13.7 | 8.9 | COc1cc2ncnc(N(C)c3ccc(C)c(Cl)c3)c2cc1OC |  |
| 0.5 | 0.8 | COc1cc2ncnc(Oc3ccc(Br)cc3F)c2cc1OC |  |
| 0.4 | 0.2 | COc1cc2ncnc(Nc3ccc(F)c(Cl)c3)c2cc1OC |  |
| 11.3 | 7.3 | COc1cc2ncnc(N(C)c3ccc(C)c(F)c3)c2cc1OC |  |
| 0.4 | 0.2 | COc1cc2ncnc(Nc3cccc(Br)c3)c2cc1OC | pIC50 [4]: 5.00; inhibition [3]: inactive; pIC50 [5]: < 5.00; Activity [6]: Active; Activity [7]: Active; pIC50 [8]: 5.33 |
| 0.3 | 0.3 | COc1cc2ncnc(Nc3cccc(C)c3)c2cc1OC |  |
| 0.5 | 0.1 | COc1cc2ncnc(Nc3ccc(C(F)(F)F)cc3)c2cc1OC |  |
| 0.5 | 0.2 | COc1cc2ncnc(Nc3cccc(C(F)(F)F)c3)c2cc1OC |  |
| 0.5 | 0.2 | COc1cc2ncnc(Nc3ccc(C)c(F)c3)c2cc1OC |  |
| 0.4 | 0.2 | COc1cc2ncnc(Nc3cccc(F)c3)c2cc1OC |  |
| 0.2 | 3.9 | COc1cc2ncnc(Nc3ccc(Br)cc3)c2cc1OC |  |
| 12.4 | 7.7 | COc1cc2ncnc(N(C)c3cccc(Cl)c3)c2cc1OC |  |
| 0.3 | 1.8 | COc1cc2ncnc(Nc3cccc(Cl)c3)c2cc1OC |  |
| 10.5 | 6.1 | COc1cc2ncnc(N(C)c3ccc(F)c(Cl)c3)c2cc1OC |  |
| 0.5 | 0.4 | COc1cc2ncnc(Nc3cc(Br)ccc3Br)c2cc1OC |  |
| 0.5 | 1.2 | COc1cc2ncnc(Oc3ccc(F)c(Cl)c3)c2cc1OC |  |
| 0.4 | 0.2 | COc1cc2ncnc(Nc3ccc(C)c(Br)c3)c2cc1OC |  |
| 0.5 | 0.4 | COc1cc2ncnc(Nc3ccc(C)c(C(F)(F)F)c3)c2cc1OC |  |
| 0.3 | 0.1 | COc1cc2ncnc(Nc3ccc(Br)cc3F)c2cc1OC |  |
| 0.4 | 0.3 | Fc1ccc(Nc2ncnc3cc4c(cc23)OCO4)cc1Cl |  |
| 0.4 | 0.3 | COc1cc2ncnc(Nc3ccc(C)c(Cl)c3)c2cc1OC |  |
